HTRA1 inh: blocks human HTRA1 serine peptidase | recombinant HTRA1, FP-rhodamine activity-based probe, fluorescence polarization | inhibition, % at 5.96 µM | 340,000 tested, 0.5% active; in the data active = inhibition above about 36%;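 also: 0% = enzyme with DMSO and 100% = wells lacking enzyme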
pPAFAH inh: inhibitors of human plasma PAF acetylhydrolase (pPAFAH); Q13093; AID 463082; 330,000 tested, 1.5% active; inhibition, % at 3.39 µM; recombinant pPAFAH, FP-rhodamine probe fluorescence polarization;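 active = inhibition above the mean inhibition across the screen plus 3 SD, cut at about 25% in these data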;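 also: inhibitors block binding of the rhodamine activity-based probe so polarization drops; 0% = enzyme with DMSO and 100% = wells lacking pPAFAH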
PAFAH1B2 FP inh: inhibitors of human PAFAH1B2; inhibition, % at 3.39 µM; AID 492953; recombinant PAFAH1B2, FP-rhodamine activity probe, fluorescence polarization; 340,000 tested, 1.2% active;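 active = inhibition above the mean of all tested compounds plus 3 SD, cut at about 24% in these data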;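 also: 0% = enzyme with DMSO and 100% = wells lacking PAFAH1B2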
PAFAH2 inh: inhibitors of human PAFAH2 | recombinant PAFAH2, FP-rhodamine activity probe, fluorescence polarization | AID 492956 | inhibition, % at 3.39 µM | 340,000 tested, 0.99% active;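 active = inhibition above the mean over all tested compounds plus 3 SD, cut at about 30% in these data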;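 also: inhibitors block probe labeling of enzyme so polarization drops; 0% = enzyme with DMSO and 100% = wells lacking PAFAH2 protein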
ABHD4 inh: inhibitors of mouse ABHD4. Q8VD66. 370,000 tested, 0.54% active. inhibition, % at 8.92 µM. AID 720543. purified mABHD4, FP-Rh probe fluorescence polarization;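 active = inhibition exceeding the mean over every tested compound plus 3 SD, cut at about 30% in these data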;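 also: 0% = plate median of compound wells and 100% = S159A mutant with DMSO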
Target sequence (Q8VD66 whole entry, looked up): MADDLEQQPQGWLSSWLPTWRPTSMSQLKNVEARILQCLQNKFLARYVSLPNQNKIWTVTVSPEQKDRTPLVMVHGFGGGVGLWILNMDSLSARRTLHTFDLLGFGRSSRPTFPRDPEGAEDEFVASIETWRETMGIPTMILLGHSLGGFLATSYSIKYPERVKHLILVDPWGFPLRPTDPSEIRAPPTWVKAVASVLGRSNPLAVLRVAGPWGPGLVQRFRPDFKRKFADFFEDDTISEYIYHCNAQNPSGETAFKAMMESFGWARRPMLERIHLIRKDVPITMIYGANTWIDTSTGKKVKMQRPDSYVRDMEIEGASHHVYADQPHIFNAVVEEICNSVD
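Assay system: mABHD4 protein; medium: HEPES pH 7.0, NaCl, Pluronic buffer; dosing: 8.92 µM, single dose; schedule: 45 min + 60 min at 25 °C; signal: FP readout, ex 525 nm / em 598 nm; read-out: normalized percent inhibition of probe labeling; repeats: single replicate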
PAFAH1B3 inh: PAFAH1B3 (human) inhibition | Q15102 | recombinant PAFAH1B3, FP-rhodamine probe, fluorescence polarization | inhibition, % at 3.39 µM | 340,000 tested, 0.28% active;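 active = inhibition above the screen-wide average of all tested compounds plus 3 SD, cut at about 25% in these data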;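 also: 0% = enzyme with DMSO only and 100% = wells lacking PAFAH1B3 protein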
Target sequence (Q15102 whole entry, looked up): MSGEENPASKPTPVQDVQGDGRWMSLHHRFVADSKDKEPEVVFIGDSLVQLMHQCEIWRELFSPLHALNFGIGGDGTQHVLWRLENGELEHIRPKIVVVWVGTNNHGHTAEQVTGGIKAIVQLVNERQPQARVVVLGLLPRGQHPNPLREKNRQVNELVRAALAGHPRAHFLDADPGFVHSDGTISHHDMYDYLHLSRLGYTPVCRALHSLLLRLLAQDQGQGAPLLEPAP
* hit, by the source's call; / = not tested or not shown. An excerpt weighted towards active compounds, which were near 2.8% of everything screened.

SMILES	HTRA1 inh	pPAFAH inh	PAFAH1B2 FP inh	PAFAH2 inh	ABHD4 inh	PAFAH1B3 inh
Cc1ccc(S(=O)(=O)NP(=O)(Oc2ccccc2)Oc2ccccc2)cc1	-3	-2	46*	2	-1	24
O=C(c1ccc(N2CCCCC2)c([N+](=O)[O-])c1)N1CCC2(CC1)OCCO2	2	34*	-1	7	-2	3
CCN(CC)c1ccc(/C=C2/C(=O)NC(=O)N(Cc3ccco3)C2=O)cc1	-17	10	0	7	-71	-11
Cc1ccc(OCCOc2cccc(C=C3C(=O)NC(=O)NC3=O)c2)cc1	-36	4	39*	1	-11	1
CCn1nc(-c2cccs2)nc2c(=O)n(C)c(=O)nc1-2	28	/	47*	56*	/	74*
CN(C)c1ccc(/C=C2/C(=O)NC(=O)N(Cc3ccco3)C2=O)cc1	-1	9	0	9	-12	10
CC1CCC(C)(NS(=O)(=O)OCC(Cl)(Cl)Cl)CC1 (stereo unspecified)	-16	33*	45*	9	-4	7
O=C1NC(=O)[C@]2(Cc3ccccc3N3CCN(c4ccccc4)CC32)C(=O)N1c1ccccc1 (stereo partly specified)	10	28*	4	20	-7	3
Cc1ccc(C(=O)COC(=O)Cc2ccccc2)cc1	1	8	9	-1	-3	1
NC(Cc1cc(O)c(O)cc1O)C(=O)O (stereo unspecified)	/	84*	/	/	/	/
Cc1ccc(S(=O)(=O)N2CCN(C(=O)COC(=O)Cc3ccccc3)CC2)c(C)c1	-11	31*	7	24	-1	1
CCOC(=O)c1cccc([P+](=O)O)c1	13	3	3	-5	5	5
CN1OC[C@@H]2CN3C4(C[C@@H]21)c1ccccc1C3(c1ccccc1)c1ccccc14	/	/	/	/	0	/
FC(F)(F)c1cccc(-n2nnnc2C2(N3CCOCC3)CCCCC2)c1	-11	-1	31*	-4	-3	7
O=C(CN1C(=O)CN=C(c2ccccc2)c2cc(Cl)ccc21)NC1CCCCC1	/	/	/	/	1	/
O=C1NC(=S)NC(=O)C1=Cc1ccc2c(c1)CCN2CCCCl	/	29*	/	/	/	/
CCOC(=O)c1ccc2[nH]c(-c3ccc(S(=O)(=O)F)cc3)cc(=O)c2c1	13	28*	8	8	-12	8
CCOCCCn1c(N)c(C(=O)Nc2sc3c(c2C(=O)OC)CCCC3)c2nc3ccccc3nc21	7	2	31*	35*	-31	52*
CCCC(C)n1[nH]c(=O)c2c1NC(=O)CSC2c1ccc(OC)cc1 (stereo unspecified)	3	28*	2	1	1	5
O=c1[nH]c(=S)n(CCC2=CCCCC2)c(O)c1/C=N/Nc1ccccc1	0	17	35*	9	4	2
CCOC(=O)c1c(-n2c(C)cc(/C=C3/C(=O)NC(=O)N(CC)C3=O)c2C)sc2c1CCCC2	-4	5	2	-10	0	-2
NC(Cc1ccccc1)[P+](=O)O (stereo unspecified)	/	/	/	/	7	/
O=P(NS(=O)(=O)c1ccc(Cl)cc1)(Oc1ccccc1)Oc1ccccc1	-9	1	84*	-4	2	7
CCCOc1ccccc1C1SCC(=O)Nc2c1c(=O)[nH]n2C(C)CCC (stereo unspecified)	-3	-3	2	5	1	9
Cc1cc(C)cc(N2C(=O)NC(=O)/C(=C\c3cccn3-c3ccc(Cl)cc3)C2=O)c1	0	6	43*	39*	-5	-2
SMILES	HTRA1 inh	pPAFAH inh	PAFAH1B2 FP inh	PAFAH2 inh	ABHD4 inh	PAFAH1B3 inh
Cc1ccccc1CCC[C@H](CC1CCCCC1)CN(C)C(=O)Oc1ccccc1	/	/	/	/	13	/
O=C1NC(=O)N(c2ccccc2)C(=O)/C1=C/c1ccc(Sc2ccccc2)o1	-30	4	60*	39*	/	6
CO[C@H]([C@H](C)/C=C/N(C)C=O)[C@@H](C)C(=O)CC[C@H](C)[C@H](O)[C@H](C)[C@H]1OC(=O)/C=C/C(C)=C/[C@H](O)[C@H](OC)C[C@@H]2C=CC[C@@H](C[C@H](OC)[C@@H](CO)[C@@H](OC)C[C@@H](OC)[C@@H]1C)O2	/	/	/	/	-1	/
CC(=O)Nc1ccc(OC(=O)N2CCCCC2)cc1	0	0	5	4	-4	8
N[C@@H](CCl)C(=O)O	2	-2	1	0	2	4
Cc1ccc2c(c1)cc1c(=O)n(CC(=O)N3CCC4(CC3)OCCO4)nc(C)n12	6	26*	4	-4	4	10
CCc1nn(CC(=O)N2CCC3(CC2)OCCO3)c(=O)c2cccn12	3	1	-2	6	-1	-2
NP(=O)(Oc1ccccc1Cl)Oc1ccccc1Cl	16	1	24*	-2	5	2
O=C(Oc1ccc([N+](=O)[O-])cc1)N1CCC(N2CCCCC2)CC1	0	34*	1	19	1	-2
CC(C)c1ccc(N2C(=O)NC(=O)/C(=C\C=C\c3ccco3)C2=O)cc1	/	29*	/	/	-3	/
CCn1nc(/C=C/c2ccccc2)nc2c(=O)n(C)c(=O)nc1-2	/	/	/	/	1	/
O=P(NS(=O)(=O)c1ccc(Br)cc1)(Oc1ccccc1)Oc1ccccc1	-11	4	78*	7	-2	0
CCOC(=O)c1c(-n2c(C)cc(C=C3C(=O)NC(=S)NC3=O)c2C)sc2c1CCCC2	4	25*	-4	7	/	1
O=C(Nc1ccccc1)N1Cc2cc(Br)ccc2-n2nncc2C1	/	/	/	/	0	/
Cn1cccc1/C=C1\C(=O)NC(=O)N(CCC2=CCCCC2)C1=O	-3	/	4	26	5	1
CCOc1cccc(OCC)c2c(C)[n+](CC3CCCO3)c(C)c1-2 (stereo unspecified)	50*	19	15	32*	/	6
CN1C(=O)[C@@]23C[C@]4(c5c[nH]c6ccccc56)c5ccccc5N(S(=O)(=O)c5ccccc5)[C@@H]4N2C(=O)[C@@H]1SS3	/	/	/	/	-5	/
O=C(NC(Cc1ccccc1)P(=O)(O)Oc1ccccc1)OCc1ccccc1 (stereo unspecified)	/	/	/	/	1	/
COc1cc2c(cc1O)C[C@H]1NCCc3cc4c(c-2c31)OCO4	19	25*	10	9	14	18
COc1ccc(CCNCC2CCCO2)cc1 (stereo unspecified)	-3	-4	4	-2	7	3
COc1ccc(-n2c(-c3ccc(C)cc3)nc3ccccc3c2=O)cc1	-7	4	5	1	-9	3
O=C(COc1ccccc1)Nc1ccc(Cl)cc1C(=O)c1ccccc1	-5	5	-1	-2	5	-2
O=C1NC(=S)NC(=O)C1=Cc1cccn1-c1ccc(O)cc1	20	/	6	25	29	5
Cc1cc(C)cc(OCCOc2cccc(C=C3C(=O)NC(=O)NC3=O)c2)c1	-46	12	-3	-3	-3	8
